This is an account of results in ChEMBL document CHEMBL1147086, “Composite synthetic lethal identification of membrane traffic inhibitors” (Proc Natl Acad Sci U S A, 2007).

Format in all cases: organism-based
Holding throughout (conditions): in vivo

In series [1] the test system is Saccharomyces cerevisiae. The series is described as follows: Toxicity against wild type yeast MDY326 assessed as 2 fold reduction of cell growth at 14 uM. In short, it runs like this: (§1)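 Wild-type strain MDY326 (pdr5Δ snq2Δ) diluted to OD600 0.0003 in YPD, compound serially diluted into 30 μl cultures, grown 18–24 h at 30°C humidified; OD490 read after vortexing, normalized to untreated/DMSO wells; value is the concentration producing 2-fold growth inhibition.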

Series [2] relates to Saccharomyces cerevisiae. Put plainly: Toxicity against wild type yeast MDY326 assessed as 2 fold reduction of cell growth at 130 uM.
Series [3] deals with Saccharomyces cerevisiae. The series is described as follows: Toxicity against wild type yeast MDY326 assessed as 2 fold reduction of cell growth at 95 uM. In short, it runs like this:
as §1

As to `CC(=O)c1ccc(N2CCN(Cc3cccc(Cl)c3Cl)CC2)cc1`, in the series with Saccharomyces cerevisiae [1], the Activity result is “Toxic”.
Consider `CC(=O)c1ccc(N2CCN(CC3CCCC3)CC2)cc1`, for which the Activity entry in the series with Saccharomyces cerevisiae [2] was “Toxic”.
With `CC(=O)c1ccc(N2CCN(Cc3cccc(F)c3)CC2)cc1`, the Activity result in the series on Saccharomyces cerevisiae [3] is “Toxic”.
